What all share (format): ADME, organism-based
Data set [1] concerns Heart. Briefly: Biodistribution in CD1 mouse heart assessed per gram of wet tissue at 400 to 600 kBq, iv after 30 mins post-injection by gamma counting. As to conditions: in vivo, 0.5 h. In a few lines:
(§1)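 Female CD-1 mice (~8-12 weeks, 20-28 g) were fasted 24 h with free water. Conscious mice got 400-600 kBq [¹⁸F] tracer in saline by tail vein. At 5, 30, 60 or 120 min (n=4-5 per time) they were anesthetized, blood and urine sampled, then killed by cervical dislocation. Organs were weighed and γ-counted, giving % ID/g wet tissue.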

For data set [2], the system named is Spleen. Nature of the data set: Biodistribution in CD1 mouse spleen assessed per gram of wet tissue at 400 to 600 kBq, iv after 5 mins post-injection by gamma counting. The following applies: in vivo. In a few lines: (§2)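 Female CD-1 mice (~8-12 weeks, 20-28 g), habituated ≥48 h and fasted 24 h with water available. The [18F] tracer (>150 GBq/μmol at end of synthesis) was given in 200 μL saline into the tail vein of conscious animals. At each time point, n=4-5, mice were anaesthetised, blood and urine sampled, then killed by cervical dislocation. Organs were weighed and γ-counted, and values calculated as % ID/g wet tissue.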

The test system of data set [3] is Spleen. Briefly: Biodistribution in CD1 mouse spleen assessed per gram of wet tissue at 400 to 600 kBq, iv after 60 mins post-injection by gamma counting. As to conditions: in vivo, 1 h. In a few lines:
as §2

In data set [4] the test system is Pancreas. Nature of the data set: Biodistribution in CD1 mouse pancreas assessed per gram of wet tissue at 400 to 600 kBq, iv after 5 mins post-injection by gamma counting. As to conditions: in vivo. In a few lines: as §2
The subject of data set [5] is Cerebellum. Briefly: Biodistribution in CD1 mouse cerebellum assessed per gram of wet tissue at 400 to 600 kBq, iv after 120 mins post-injection by gamma counting. As to conditions: in vivo, 2 h. In a few lines:
as §1

Data set [6] relates to Spleen. Nature of the data set: Drug uptake in CD1 mouse spleen at 400 to 600 kBq, iv after 120 mins post-injection by gamma counting relative to initial uptake. As to conditions: in vivo, 2 h. In a few lines:
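Organ % ID/g was measured by γ-counting after tail-vein injection of 400-600 kBq [18F] tracer in saline to fasted female CD-1 mice (n=4-5 per time). The 120 min pi value is expressed relative to the initial (5 min pi) uptake.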

SMILES strings stand for the structures. A value given as a limit tells only on which side of the number the result lay.

The source of these data is ChEMBL document CHEMBL1154191, “Evaluation of spirocyclic 3-(3-fluoropropyl)-2-benzofurans as sigma1 receptor ligands for neuroimaging with positron emission tomography” (J Med Chem, 2009).

`[18F]CCCC1OC2(CCN(Cc3ccccc3)CC2)c2ccccc21` (stereo unspecified): the Drug uptake in data set [1] is on record as 3.75 %ID; in data set [2] it was 4.51 %ID; in data set [3] it was 5.56 %ID; in data set [4], 8.76 %ID; in data set [5], 2.41 %ID; in data set [6], above 70%.
